Source: ChEMBL document CHEMBL2177043, “HIV-1 X4 activities of polycationic "viologen" based dendrimers by interaction with the chemokine receptor CXCR4: study of structure-activity relationship” (J Med Chem, 2012)

What was measured:
[1] = Cytotoxicity against human MT4 cells by MTT assay; assay type: cell-based
[2] = Cytotoxicity against human PBMC cells by MTT assay; assay type: cell-based
[3] = biological target: T1, C-X-C chemokine receptor type 4 (Homo sapiens, UniProt P61073); assay: Inhibition of CXCL-12'AF647 binding to CXCR4 in human SUPT1 cells incubated for 15 mins by FACS; assay type: cell-based
Summary of the method: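 SupT1 cells (high CXCR4) washed, then incubated 15 min at room temperature with compounds at varied concentrations in HBSS containing 20 mM HEPES and 0.2% BSA, pH 7.4. CXCL12-AF647 added at 25 ng/mL final for 30 min at room temperature. Cells washed, fixed in 1% paraformaldehyde, and read by flow cytometry on FL4.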

[4] = biological target: T1, C-X-C chemokine receptor type 4; assay: Inhibition of anti-CXCR4 mAbs clone 1D9 binding to CXCR4 in human SUPT1 cells incubated for 30 mins by FACS
[5] = system: Human immunodeficiency virus 1; assay: Antiviral activity against X4 HIV1 NL4.3 infected in human PBMC assessed as inhibition of viral replication pre-incubated for 30 mins measured 5 days post infection by MTT assay; assay type: functional, organism-based; conditions: Human immunodeficiency virus 1, NL4.3
Summary of the method: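 Human PBMC infected with HIV-1 NL4.3. IC₅₀ is the concentration inhibiting viral replication by 50%, averaged over two independent experiments. Cytotoxicity (CC₅₀, 50% loss of PBMC viability) evaluated in the same assay.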

[6] = biological target: T1, C-X-C chemokine receptor type 4; assay: Antagonist activity against CXCR4 expressed in U87.CD.CXCR4 cells assessed as inhibition of CXCL12-induced calcium signaling incubated for 10 mins by FLIPR; assay type: functional, cell-based
Summary of the method: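 U87.CD4.CXCR4 cells seeded at 2 × 10⁴/well on 0.2% gelatin the day before, loaded with 4 μM Fluo-3 AM for 45 min at 37 °C, washed, then preincubated with compounds at varied concentrations in assay buffer for 10 min at 37 °C. Challenged with 25 ng/mL CXCL12; Ca²⁺ flux followed over time by FLIPR.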

[7] = system: Human immunodeficiency virus 1; assay: Antiviral activity against X4 HIV1 NL4.3 infected in human MT4 cells assessed as inhibition of viral replication pre-incubated for 30 mins […]; assay type: functional, organism-based; conditions: Human immunodeficiency virus 1, NL4.3, MT4
[8] = biological target: C-C chemokine receptor type 5 (Homo sapiens, UniProt P51681); assay: Antagonist activity against CCR5 expressed in U87.CD4.CCR5 cells assessed as inhibition of CCL3L1-induced calcium signaling incubated for 10 mins by FLIPR; assay type: functional, cell-based
Summary of the method: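 U87.CD4.CCR5 cells seeded at 2 × 10⁴/well on 0.2% gelatin the day before, loaded with 4 μM Fluo-3 AM for 45 min at 37 °C, washed, then preincubated with compounds at varied concentrations in assay buffer for 10 min at 37 °C. Stimulated with 10 ng/mL LD78β (CCL3L1); Ca²⁺ flux recorded by FLIPR.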

[9] = biological target: T1, C-X-C chemokine receptor type 4; assay: Inhibition of anti-CXCR4 mAbs clone 173 binding to CXCR4 in human SUPT1 cells incubated for 30 mins by FACS
[10] = biological target: T1, C-X-C chemokine receptor type 4; assay: Inhibition of anti-CXCR4 mAbs clone 12G5 binding to CXCR4 in human SUPT1 cells incubated for 30 mins by FACS

T1 sequence (P61073 whole entry): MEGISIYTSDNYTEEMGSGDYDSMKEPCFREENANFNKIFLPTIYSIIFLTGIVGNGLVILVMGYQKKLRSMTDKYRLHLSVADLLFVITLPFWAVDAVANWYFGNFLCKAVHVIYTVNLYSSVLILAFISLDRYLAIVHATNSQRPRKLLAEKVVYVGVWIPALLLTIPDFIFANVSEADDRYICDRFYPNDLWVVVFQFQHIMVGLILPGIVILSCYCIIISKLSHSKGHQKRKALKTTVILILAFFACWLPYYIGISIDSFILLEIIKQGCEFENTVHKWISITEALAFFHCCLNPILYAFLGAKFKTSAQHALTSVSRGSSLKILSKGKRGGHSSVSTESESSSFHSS

c1cc(CN2CCCNCCNCCCNCC2)ccc1CN1CCCNCCNCCCNCC1 [PLERIXAFOR] gave a CC50 [1] greater than 10 µg/mL and a CC50 [2] greater than 10 µg/mL.

With Cc1cn(CCC[n+]2ccc(-c3cc[n+](Cc4cc(C[n+]5ccc(-c6cc[n+](CCCn7cc(C)c(=O)[nH]c7=O)cc6)cc5)cc(C[n+]5ccc(-c6cc[n+](Cc7cc(C[n+]8ccc(-c9cc[n+](Cc%10cc(C[n+]%11ccc(-c%12cc[n+](CCCn%13cc(C)c(=O)[nH]c%13=O)cc%12)cc%11)cc(C[n+]%11ccc(-c%12cc[n+](CCCn%13cc(C)c(=O)[nH]c%13=O)cc%12)cc%11)c%10)cc9)cc8)cc(C[n+]8ccc(-c9cc[n+](Cc%10cc(C[n+]%11ccc(-c%12cc[n+](CCCn%13cc(C)c(=O)[nH]c%13=O)cc%12)cc%11)cc(C[n+]%11ccc(-c%12cc[n+](CCCn%13cc(C)c(=O)[nH]c%13=O)cc%12)cc%11)c%10)cc9)cc8)c7)cc6)cc5)c4)cc3)cc2)c(=O)[nH]c1=O.F[P-](F)(F)(F)(F)F.F[P-](F)(F)(F)(F)F.F[P-](F)(F)(F)(F)F.F[P-](F)(F)(F)(F)F.F[P-](F)(F)(F)(F)F.F[P-](F)(F)(F)(F)F.F[P-](F)(F)(F)(F)F.F[P-](F)(F)(F)(F)F.F[P-](F)(F)(F)(F)F.F[P-](F)(F)(F)(F)F.F[P-](F)(F)(F)(F)F.F[P-](F)(F)(F)(F)F.F[P-](F)(F)(F)(F)F.F[P-](F)(F)(F)(F)F.F[P-](F)(F)(F)(F)F.F[P-](F)(F)(F)(F)F.F[P-](F)(F)(F)(F)F.F[P-](F)(F)(F)(F)F the IC50 [3] was 0.231 µM, the IC50 [4] was 0.516 µM and the IC50 [5] was 0.89 µg/mL. It also gave a CC50 [1] of 10 µg/mL, an IC50 [6] of 0.279 µM and an IC50 [7] of 1.8 µg/mL. The CC50 [2] was 20 µg/mL, the IC50 [8] was 1.87 µM and the IC50 [9] was 0.403 µM. For the same compound, the IC50 [10] was 0.352 µM.

Compound Cc1cn(CCC[n+]2ccc(-c3cc[n+](Cc4cc(C[n+]5ccc(-c6cc[n+](CCCn7cc(C)c(=O)[nH]c7=O)cc6)cc5)cc(C[n+]5ccc(-c6cc[n+](Cc7cc(C[n+]8ccc(-c9cc[n+](Cc%10cc(C[n+]%11ccc(-c%12cc[n+](CCCn%13cc(C)c(=O)[nH]c%13=O)cc%12)cc%11)cc(C[n+]%11ccc(-c%12cc[n+](CCCn%13cc(C)c(=O)[nH]c%13=O)cc%12)cc%11)c%10)cc9)cc8)cc(-[n+]8ccc(-c9cc[n+](-c%10cc(C[n+]%11ccc(-c%12cc[n+](Cc%13cc(C[n+]%14ccc(-c%15cc[n+](CCCn%16cc(C)c(=O)[nH]c%16=O)cc%15)cc%14)cc(C[n+]%14ccc(-c%15cc[n+](CCCn%16cc(C)c(=O)[nH]c%16=O)cc%15)cc%14)c%13)cc%12)cc%11)cc(C[n+]%11ccc(-c%12cc[n+](Cc%13cc(C[n+]%14ccc(-c%15cc[n+](CCCn%16cc(C)c(=O)[nH]c%16=O)cc%15)cc%14)cc(C[n+]%14ccc(-c%15cc[n+](CCCn%16cc(C)c(=O)[nH]c%16=O)cc%15)cc%14)c%13)cc%12)cc%11)c%10)cc9)cc8)c7)cc6)cc5)c4)cc3)cc2)c(=O)[nH]c1=O.F[P-](F)(F)(F)(F)F.F[P-](F)(F)(F)(F)F.F[P-](F)(F)(F)(F)F.F[P-](F)(F)(F)(F)F.F[P-](F)(F)(F)(F)F.F[P-](F)(F)(F)(F)F.F[P-](F)(F)(F)(F)F.F[P-](F)(F)(F)(F)F.F[P-](F)(F)(F)(F)F.F[P-](F)(F)(F)(F)F.F[P-](F)(F)(F)(F)F.F[P-](F)(F)(F)(F)F.F[P-](F)(F)(F)(F)F.F[P-](F)(F)(F)(F)F.F[P-](F)(F)(F)(F)F.F[P-](F)(F)(F)(F)F.F[P-](F)(F)(F)(F)F.F[P-](F)(F)(F)(F)F.F[P-](F)(F)(F)(F)F.F[P-](F)(F)(F)(F)F.F[P-](F)(F)(F)(F)F.F[P-](F)(F)(F)(F)F.F[P-](F)(F)(F)(F)F.F[P-](F)(F)(F)(F)F.F[P-](F)(F)(F)(F)F.F[P-](F)(F)(F)(F)F has an IC50 [3] of 0.207 µM, an IC50 [4] of 0.326 µM and an IC50 [5] of 0.41 µg/mL. The CC50 [1] was 19 µg/mL, the IC50 [6] was 0.273 µM and the IC50 [7] was 1.5 µg/mL. It also gave a CC50 [2] of 20 µg/mL, an IC50 [8] of 3.66 µM and an IC50 [9] of 0.21 µM. The IC50 [10] was 0.236 µM.

In the case of CCc1cc[n+](-c2cc[n+](Cc3cc(C[n+]4ccc(-c5cc[n+](CC)cc5)cc4)cc(C[n+]4ccc(-c5cc[n+](Cc6cc(C[n+]7ccc(-c8cc[n+](Cc9cc(C[n+]%10ccc(-c%11cc[n+](CC)cc%11)cc%10)cc(C[n+]%10ccc(-c%11cc[n+](CC)cc%11)cc%10)c9)cc8)cc7)cc(-[n+]7ccc(-c8cc[n+](-c9cc(C[n+]%10ccc(-c%11cc[n+](Cc%12cc(C[n+]%13ccc(-c%14cc[n+](CC)cc%14)cc%13)cc(C[n+]%13ccc(-c%14cc[n+](CC)cc%14)cc%13)c%12)cc%11)cc%10)cc(C[n+]%10ccc(-c%11cc[n+](Cc%12cc(C[n+]%13ccc(-c%14cc[n+](CC)cc%14)cc%13)cc(C[n+]%13ccc(-c%14cc[n+](CC)cc%14)cc%13)c%12)cc%11)cc%10)c9)cc8)cc7)c6)cc5)cc4)c3)cc2)cc1.F[P-](F)(F)(F)(F)F.F[P-](F)(F)(F)(F)F.F[P-](F)(F)(F)(F)F.F[P-](F)(F)(F)(F)F.F[P-](F)(F)(F)(F)F.F[P-](F)(F)(F)(F)F.F[P-](F)(F)(F)(F)F.F[P-](F)(F)(F)(F)F.F[P-](F)(F)(F)(F)F.F[P-](F)(F)(F)(F)F.F[P-](F)(F)(F)(F)F.F[P-](F)(F)(F)(F)F.F[P-](F)(F)(F)(F)F.F[P-](F)(F)(F)(F)F.F[P-](F)(F)(F)(F)F.F[P-](F)(F)(F)(F)F.F[P-](F)(F)(F)(F)F.F[P-](F)(F)(F)(F)F.F[P-](F)(F)(F)(F)F.F[P-](F)(F)(F)(F)F.F[P-](F)(F)(F)(F)F.F[P-](F)(F)(F)(F)F.F[P-](F)(F)(F)(F)F.F[P-](F)(F)(F)(F)F.F[P-](F)(F)(F)(F)F.F[P-](F)(F)(F)(F)F, the IC50 [3] is reported as 0.285 µM, the IC50 [4] is reported as 0.446 µM and the IC50 [5] is reported as 0.12 µg/mL. It also gave a CC50 [1] of 34 µg/mL, an IC50 [6] of 0.538 µM and an IC50 [7] of 0.9 µg/mL. The CC50 [2] was 100 µg/mL, the IC50 [8] was 12.1 µM and the IC50 [9] was 0.203 µM. It also gave an IC50 [10] of 0.344 µM.
